The results in this text go back to ChEMBL document CHEMBL1154123, “Targeted isolation and structure elucidation of stilbene glycosides from the bark of Lysidice brevicalyx Wei guided by biological and chemical screening” (J Nat Prod, 2008).

The nature of test [1]: Antioxidant activity against ferrous ion-induced lipid peroxidation in liver microsomes assessed as inhibition rate at 10 uM by TBA method in presence of cysteine. Type of test: functional. Also on record: scale not given: the % may be the effect or the level left. To be noted: Microsome. Summed up: (§1)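 Liver microsomal protein (1.0 mg in 1 mL 0.1 M PBS, pH 7.4) incubated with […] cysteine and test sample at 37 °C for 15 min; peroxidation initiated with 0.05 mM FeSO4. Stopped with 20% trichloroacetic acid, centrifuged, supernatant heated with 0.67% TBA 10 min at 100 °C. MDA read at 532 nm; inhibition rate calculated against Fe2+-cysteine and solvent-only controls. Vitamin E positive control.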
On the technique in general: Liver microsomes are a subcellular fraction often used to study metabolism.

Test [2] can be described thus: Antioxidant activity against ferrous ion-induced lipid peroxidation in liver microsomes assessed as inhibition rate at 100 uM by TBA method in presence of cysteine. Type of test: functional. Also on record: scale not given: the % may be the effect or the level left. The note with it: Microsome. Summed up: as §1

For `Oc1ccc(/C=C/c2cc(O)cc(O[C@@H]3O[C@H](CO[C@@H]4OC[C@@H](O)[C@H](O)[C@H]4O)[C@@H](O)[C@H](O)[C@H]3O)c2)cc1`, the Activity in test [1] amounted to 4%; in test [2], 21%.
The corresponding values for `C[C@@H]1O[C@@H](O[C@H]2[C@H](Oc3cc(O)cc(/C=C/c4ccc(O)cc4)c3)OC[C@@H](O)[C@@H]2O)[C@H](O)[C@H](O)[C@H]1O` are 6% and 67%.
The corresponding values for `C[C@@H]1O[C@@H](O[C@H]2[C@H](Oc3cc(O)cc(/C=C\c4ccc(O)cc4)c3)O[C@H](CO)[C@@H](O)[C@@H]2O)[C@H](O)[C@H](O)[C@H]1O` are 11% and 10%.
The corresponding values for `COc1ccc(CCN(C)CCCC(C#N)(c2ccc(OC)c(OC)c2)C(C)C)cc1OC` (configuration not stated) are 33% and 81%.
For the compound `C[C@@H]1O[C@@H](O[C@H]2[C@H](Oc3cc(O)cc(/C=C/c4ccc(O)cc4)c3)O[C@H](CO)[C@@H](O)[C@@H]2O)[C@H](O)[C@H](O)[C@H]1O`, the Activity in test [1] was found to be 9%; in test [2] it was 39%.
Regarding `C[C@@H]1O[C@@H](OC[C@H]2O[C@@H](Oc3cc(O)cc(/C=C/c4ccc(O)cc4)c3)[C@H](O)[C@@H](O)[C@@H]2O)[C@H](O)[C@H](O)[C@H]1O`, the values for the Activity in test [1] and in test [2] were 11% and 31%, respectively.
Consider `OC[C@H]1O[C@@H](O[C@H]2[C@H](Oc3cc(O)cc(/C=C/c4ccc(O)cc4)c3)OC[C@@H](O)[C@@H]2O)[C@H](O)[C@@H](O)[C@@H]1O`, for which the Activity in test [1] was 5%; in test [2], 29%.
For `C[C@@H]1O[C@@H](OC[C@H]2O[C@@H](Oc3cc(O)cc(/C=C\c4ccc(O)cc4)c3)[C@H](O)[C@@H](O)[C@@H]2O)[C@H](O)[C@H](O)[C@H]1O`, the Activity in test [1] came out at 0%; in test [2], 15%.
`OC[C@H]1O[C@@H](Oc2cc(O)cc(/C=C/c3ccc(O)cc3)c2)[C@H](O)[C@@H](O)[C@@H]1O`: the Activity in test [1] worked out at 29%; in test [2] it was 100%.
The corresponding values for `C[C@@H]1O[C@@H](OC[C@H]2O[C@@H](Oc3cc(O)cc(/C=C\c4ccc(O)cc4)c3)[C@H](O[C@@H]3O[C@@H](C)[C@H](O)[C@@H](O)[C@H]3O)[C@@H](O)[C@@H]2O)[C@H](O)[C@H](O)[C@H]1O` are 8% and 25%.
The corresponding values for `C[C@@H]1O[C@@H](OC[C@H]2O[C@@H](Oc3cc(O)cc(/C=C/c4ccc(O)cc4)c3)[C@H](O[C@@H]3O[C@@H](C)[C@H](O)[C@@H](O)[C@H]3O)[C@@H](O)[C@@H]2O)[C@H](O)[C@H](O)[C@H]1O` are 5% and 39%.
